≈ marks a conversion by molar mass, not a printed value.
Experiments:
Saccharomyces cerevisiae = assay: Antimicrobial activity against Saccharomyces cerevisiae ATCC 9763 after 24 hrs by broth microdilution assay; assay type: functional; settings: ATCC 9763, 24 h
Summary of the method: (§1)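 Broth dilution MIC. Stock is 10 mg compound in 1 mL DMSO, serially diluted in Mueller–Hinton broth for bacteria or Sabouraud liquid medium for yeasts and mould. Tubes are inoculated at 10⁵ cfu/mL and incubated at 37 °C for 24 h. Controls are medium alone and medium with DMSO at matching dilutions. MIC is the lowest concentration giving complete growth inhibition.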

Enterococcus faecalis = assay: Antimicrobial activity against Streptococcus faecalis ATCC 14506 after 24 hrs by broth microdilution assay; assay type: functional; settings: ATCC 14506, 24 h; summary of the method: as §1
[1] = tested on: Mycobacterium tuberculosis; assay: Antimycobacterial activity against Mycobacterium tuberculosis H37Rv after 21 days by broth dilution assay; assay type: functional; settings: 504 h
Summary of the method: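 Middlebrook 7H9 broth with 10% albumin-dextrose-catalase and 0.2% glycerol; frozen culture thawed, diluted to 10⁵ cfu/mL and used as inoculum. Compounds taken up in DMSO and diluted twice in broth, 1.3% DMSO final. Incubated at 37 °C. Growth judged by eye against drug-free and inoculum-free controls and isoniazid. MIC is the lowest concentration inhibiting ≥99% of the starting population.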

Staphylococcus aureus = assay: Antimicrobial activity against Staphylococcus aureus ATCC 11632 after 24 hrs by broth microdilution assay; assay type: functional; settings: ATCC 11632, 24 h; summary of the method: as §1
Bacillus subtilis = assay: Antimicrobial activity against Bacillus subtilis ATCC 60511 after 24 hrs by broth microdilution assay; assay type: functional; settings: ATCC 60511, 24 h; summary of the method: as §1
Candida tropicalis = assay: Antimicrobial activity against Candida tropicalis ATCC 1369 after 24 hrs by broth microdilution assay; assay type: functional; settings: ATCC 1369, 24 h; summary of the method: as §1
Escherichia coli = assay: Antimicrobial activity against Escherichia coli ATCC 10536 after 24 hrs by broth microdilution assay; assay type: functional; settings: ATCC 10536, 24 h; summary of the method: as §1
A549 = assay: Cytotoxicity against human A549 cells at 250 uM; assay type: cell-based; settings: a549, 250 µM
Summary of the method: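 A549 lung adenocarcinoma cells are grown with fetal bovine serum. Compounds are taken from 10 mM DMSO stocks stored at −20 °C and diluted in culture medium, with treatments at 50–250 µM. Viability is read by MTT assay against untreated cells and a DMSO vehicle control.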

Pseudomonas aeruginosa = assay: Antimicrobial activity against Pseudomonas aeruginosa ATCC 10145 after 24 hrs by broth microdilution assay; assay type: functional; settings: ATCC 10145, 24 h; summary of the method: as §1
Klebsiella pneumoniae = assay: Antimicrobial activity against Klebsiella pneumoniae ATCC 10031 after 24 hrs by broth microdilution assay; assay type: functional; settings: ATCC 10031, 24 h; summary of the method: as §1
Aspergillus niger = assay: Antimicrobial activity against Aspergillus niger ATCC 6275 after 24 hrs by broth microdilution assay; assay type: functional; settings: ATCC 6275, 24 h; summary of the method: as §1

Row | SMILES | MIC (Saccharomyces cerevisiae) [µg/mL] | MIC (Enterococcus faecalis) [µg/mL] | MIC [1] [µg/mL] | MIC (Staphylococcus aureus) [µg/mL] | MIC (Bacillus subtilis) [µg/mL] | MIC (Candida tropicalis) [µg/mL] | MIC (Escherichia coli) [µg/mL] | Activity (A549) | MIC (Pseudomonas aeruginosa) [µg/mL] | MIC (Klebsiella pneumoniae) [µg/mL] | MIC (Aspergillus niger) [µg/mL]
1 | CC(C)c1csc(-c2nnc(-c3ccc([N+](=O)[O-])cc3)o2)n1 | 16 (≈ 50.6 µM) | 31.2 (≈ 98.8 µM) | 62.5 (≈ 198 µM) | 16 (≈ 50.6 µM) | 31.2 (≈ 98.8 µM) | 16 (≈ 50.6 µM) | 125 (≈ 395 µM) | 50% | 31.2 (≈ 98.8 µM) | 62.5 (≈ 198 µM) | 31.2 (≈ 98.8 µM)
2 | CC(=O)N1N=C(c2nc(C(C)C)cs2)OC1(C)C | 62.5 (≈ 234 µM) | 125 (≈ 468 µM) | 125 (≈ 468 µM) | 62.5 (≈ 234 µM) | 125 (≈ 468 µM) | 62.5 (≈ 234 µM) | 125 (≈ 468 µM) |  | 125 (≈ 468 µM) | 125 (≈ 468 µM) | 62.5 (≈ 234 µM)
3 | CC(=O)N1N=C(c2nc(C(C)C)cs2)OC1(C)c1ccccc1 (centres undefined) | 125 (≈ 379 µM) | 31.2 (≈ 94.9 µM) | 62.5 (≈ 190 µM) | 31.2 (≈ 94.9 µM) | 62.5 (≈ 190 µM) | 31.2 (≈ 94.9 µM) | 62.5 (≈ 190 µM) |  | 31.2 (≈ 94.9 µM) | 62.5 (≈ 190 µM) | 62.5 (≈ 190 µM)
4 | CC(=O)N1N=C(c2nc(C(C)C)cs2)OC1(C)c1ccc(Cl)cc1 (centres undefined) | 62.5 (≈ 172 µM) | 62.5 (≈ 172 µM) | 16 (≈ 44 µM) | 16 (≈ 44 µM) | 31.2 (≈ 85.9 µM) | 31.2 (≈ 85.9 µM) | 8 (≈ 22 µM) | Toxic | 8 (≈ 22 µM) | 8 (≈ 22 µM) | 62.5 (≈ 172 µM)
5 | Cc1ccc(/C=N/n2c(S)nnc2-c2nc(C(C)C)cs2)cc1 | 31.2 (≈ 91 µM) | 125 (≈ 364 µM) | 32.5 (≈ 94.6 µM) | 31.2 (≈ 91 µM) | 31.2 (≈ 91 µM) | 31.2 (≈ 91 µM) | 125 (≈ 364 µM) | 50% | 31.2 (≈ 91 µM) | 125 (≈ 364 µM) | 16 (≈ 46.6 µM)
6 | CC(C)c1csc(-c2nnc(S)n2/N=C/c2ccccc2Cl)n1 | 31.2 (≈ 85.9 µM) | 8 (≈ 22 µM) | 4 (≈ 11 µM) | 31.2 (≈ 85.9 µM) | 4 (≈ 11 µM) | 31.2 (≈ 85.9 µM) | 62.5 (≈ 172 µM) | 50% | 16 (≈ 44 µM) | 8 (≈ 22 µM) | 16 (≈ 44 µM)

— ChEMBL document CHEMBL1157864, “Synthesis of some novel 2-substituted-5-[isopropylthiazole] clubbed 1,2,4-triazole and 1,3,4-oxadiazoles as potential antimicrobial and antitubercular agents” (Eur J Med Chem, 2010)
